High-throughput results (PubChem BioAssay)
L major viab: inhibitors of Leishmania major promastigote growth; 9% of 200,000 active; AID 1063; inhibition, % at 10 µM; Leishmania major promastigotes, resazurin fluorescence viability;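 also: promastigotes grown with compound for 44 hours at 28 °C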
Diaph act CS: activates diaphorase or chemically reduces, flagging diaphorase assay artifacts; Diaphorase/resazurin coupled assay, resorufin fluorescence, 16 min; hits give high values; 1 = vehicle wells, 0 = NADH-free wells; AID 1229; 0.005% of 190,000 active; activation factor at 20 µM;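 active = diaphorase activity raised at least twofold by the compound at 20 µM; inactive = activation factor below 2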
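System – purified diaphorase enzyme from Clostridium kluyveri · Input – enzyme 0.07 U/mL final · Also added – final NADH 0.114 mM, resazurin 0.1 mM · Measured by – fluorescence of resorufin, 544 nm excitation, 590 nm emission · Timing – 16 min enzyme reaction, ambient temperature · Measure – resorufin increase flagging diaphorase activators or reducers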
G6PDH CS: L. mesenteroides G6PDH inhibition counter-screen; Purified L. mesenteroides G6PDH, diaphorase/resazurin coupled fluorescence, 45 min; inhibition, % at 5 µM; 0.12% of 200,000 active
Diaphorase inh: counter-screen for diaphorase-based assays: diaphorase inhibitors and chemical oxidizers. inhibition, % at 20 µM. diaphorase resazurin-to-resorufin fluorescence, NADH, 16 min; bacterial (C. kluyveri) enzyme, not human. AID 1217. 0.69% of 190,000 active;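 active = primary screen inhibition at 20 µM above a set limit, cut at about 50% in these data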;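 also: plate controls were DMSO with full reaction for no effect and wells lacking NADH for full effect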
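Assay system: diaphorase enzyme from Clostridium kluyveri; Input: enzyme working solution with 0.14 U/mL diaphorase; Timing: 16 min at room temperature; Technique: resorufin fluorescence, excitation 544 nm, emission 590 nm; Benchmarks: positive control minus NADH, DMSO neutral control.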
WT yeast gro inh: growth inhibition of WT yeast, mitochondrial fusion screen. mitochondrial fusion phenotypic screen, WT strain. inhibition, % at 10 µM. 2.1% of 190,000 active. AID 1362; in the data active = inhibition above about 58%; tested in S. cerevisiae
Active calls of the source: *. Only some compounds are listed: those with a hit (about 11% of all), similar ones and a draw of the others. Rule as the data show it, unless noted: active = inhibition above about 50%; inactive = the rest.

SMILES	L major viab	Diaph act CS	G6PDH CS	Diaphorase inh	WT yeast gro inh
NC(=O)c1ccc(Oc2cccc3cccnc23)c([N+](=O)[O-])c1	3	0.9	18	12	4
CCOc1ccc(NC(=O)[C@@H](NC(=O)c2ccccc2Br)C(C)C)cc1	98*	0.9	13	11	16
CCOc1ccc(-c2nnc(-c3ccccc3)n2-c2ccccc2)cc1	65*	0.9	23	12	0
COc1ccc(-n2cnnc2SCC(=O)Nc2ccc(N3CCOCC3)cc2)cc1	52*	0.8	2	15	0
O=C(NNc1nc(-c2ccccc2)cs1)c1ccco1	67*	0.9	6	12	11
CCOC(=O)c1c(NC(=O)CN2CCCCC2)sc2c1CCCC2O (configuration not stated)	14	0.8	4	19	12
N#Cc1nc(-c2ccccc2)oc1NCCN1CCCCC1	87*	1	-8	2	13
O=S(=O)(c1cccs1)N1CCN(CC(O)COc2cccc(Br)c2)CC1 (configuration not stated)	98*	0.8	-1	16	10
O=C1C2CCCN2C(=O)N1CCN1CCN(c2ccccc2)CC1 (configuration not stated)	61*	0.9	-6	7	-6
Cc1cccc2cc(CN(Cc3cccnc3)C(=O)c3ccccc3F)c(Cl)nc12	97*	0.8	-47	17	14
CCn1ccnc1CN(C)Cc1cn(-c2cc(C)ccc2C)nc1-c1ccccc1	93*	1.1	8	-6	61*
CCc1ccc(N2C(=O)CN(Cc3cccs3)C2=S)cc1	-3	1	1	1	-2
CCS(=O)(=O)N1Cc2ccccc2CC1C(=O)Nc1nnc(SCc2c(Cl)cccc2Cl)s1 (configuration not stated)	81*	0.8	-24	18	7
C(=C\c1ccccc1)/C=N/N1CCN(Cc2ccccc2)CC1	0	0.9	-1	12	27
O=C(C1CCCN(S(=O)(=O)Cc2ccccc2)C1)N1CCc2ccccc21 (configuration not stated)	73*	0.9	0	5	6
CC(C)(C)c1ccc(NC(=O)COC(=O)c2ccc([N+](=O)[O-])s2)cc1	58*	1	12	1	92*
NNC(=O)c1cccc(COc2ccccc2Br)c1	-4	0.8	4	24	44
Cc1nn(-c2ccccc2)c2c1C(=O)N(Cc1ccccc1)C(=O)C(C)(C)C2	84*	0.9	-4	11	35
COC(=O)Nc1ccc(S(=O)(=O)N2CCCC(C(=O)NC3CCS(=O)(=O)C3)C2)cc1 (configuration not stated)	58*	0.8	4	17	-41
O=C(COC(=O)C12CC3CC(CC(C3)C1)C2)NCCc1ccccc1	-6	0.9	4	12	16
CCC(C)(C)n1nnnc1C(c1ccc(O)c(OC)c1)N1CCN(c2nc3ccccc3s2)CC1 (configuration not stated)	6	0.7	6	30	17
COc1ccc(OC)c(-c2nc(CN3CCCCC3c3cccnc3)c(C)o2)c1 (configuration not stated)	8	0.9	7	13	4
Cn1cc(/C=N/NC(=O)c2ccc(C#N)cc2F)c2ccccc21	6	1	4	0	-3
N=c1c2c(n(Cc3ccc([N+](=O)[O-])cc3)c3c1CCC3)CCCC2	64*	0.9	2	13	67*
CCCN(CCC)C(=O)CSc1nc2n[nH]c(C)c2c(=N)n1-c1ccc(OC)cc1	24	1	2	4	-13
SMILES	L major viab	Diaph act CS	G6PDH CS	Diaphorase inh	WT yeast gro inh
COCCn1c(SCC(=O)Nc2ncc(C)s2)nc2sc3c(c2c1=O)CCC3	27	0.8	-5	16	32
CC1CCN(c2nc3ccc(C(=O)N4CCN(Cc5ccc6c(c5)OCO6)CC4)cc3s2)CC1	92*	0.9	9	8	27
CCC(=O)NC(c1ccc(OC)c(OC)c1)c1cc(Cl)c2cccnc2c1O (configuration not stated)	90*	0.8	14	25	-8
Cc1cc(N(CCO)CCO)ccc1C(c1ccc(N(CCO)CCO)cc1C)c1ccccc1Cl	-7	0.7	13	32	16
CCOC(=O)c1c(NC(=O)CSc2nnc3c(Cl)cc(Cl)cn23)sc2c1CCC2	0	0.3	-20	69*	15
CCC(C)n1c(-c2cccc(S(=O)(=O)N(CC)CC)c2)n[nH]c1=S (configuration not stated)	-2	0.8	0	21	4
O=C(CSc1ncn[nH]1)Nc1ccc(Cl)c(Cl)c1	9	0.8	-16	18	21
CC1(C)C(=O)N(OCc2ccccc2)C(C)(C)C(=O)N1OCc1ccccc1	4	1	2	2	-4
CCCCCCCn1c2c(c(=N)c3ccccc31)CCC2	100*	1.2	14	-22	81*
O=C(NC12CC3CC(CC(C3)C1)C2)N1CCN(C(=O)c2ccco2)CC1	0	0.9	2	8	4
COc1ccc(NC(=O)C2CCN(S(=O)(=O)c3cccnc3)CC2)cc1Cl	-10	0.9	14	8	5
O=C(CC1CCCCC1)Nc1ncn[nH]1	-1	0.9	11	14	9
